Measurements from PMC4829539 (International Journal of Medical Sciences, 2016).
Like-named read-outs stand apart in the source and are kept apart here. Values belong to the compound of their own block, whether it stands above or below them.

Tests used:
[1] = format: in vivo, Male Wistar rats; conditions: rats, i.v., LC-MS/MS
Outline: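 Anaesthetised 10-week-old male Wistar rats (pentobarbital 50 mg/kg, 37°C) received test compound 5.0 mg/kg i.v. via jugular vein, in saline. DMN array applied to shaved abdomen (2.0 m/s, then 2.5 N for 1-3 min). 2 µL ISF drawn from pore at 15, 30, 45, 60, 75, 90, 120 min; femoral-vein plasma sampled. Positive-ESI LC-MS/MS quantification; mean ± SE, unpaired t-test.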

[2] = n = 4, cited from earlier work
[3] = mice; cited from earlier work
[4] = from DMNs, rats; cited from earlier work
[5] = rats; cited from earlier work

Mean concentration of VCM in plasma compared with ISF, early phase ([1]; 30 min after administration): higher than that in ISF | Concentration of VCM in ISF compared with plasma, after 30 min ([1]; after 30 min): higher than that in plasma
Compound: CN[C@H](CC(C)C)C(=O)N[C@H]1C(=O)N[C@@H](CC(N)=O)C(=O)N[C@H]2C(=O)N[C@H]3C(=O)N[C@H](C(=O)N[C@H](C(=O)O)c4cc(O)cc(O)c4-c4cc3ccc4O)[C@H](O)c3ccc(c(Cl)c3)Oc3cc2cc(c3O[C@@H]2O[C@H](CO)[C@@H](O)[C@H](O)[C@H]2O[C@H]2C[C@](C)(N)[C@H](O)[C@H](C)O2)Oc2ccc(cc2Cl)[C@H]1O [VCM, Vancomycin]
AUC, ISF ([2]; ISF by ultrafiltration probe): 75300 ± 7700 ng·h/mL | Tmax (average), ISF ([2]; ISF by ultrafiltration probe): 39.6 min | AUC, blood ([2]; blood): 89800 ± 15700 ng·h/mL | Cmax in the blood ([2]; blood): 80.2 ± 18.5 µg/mL

Compound: erythropoietin [EPO]
Bioavailability (BA) from the DMNs [3]: 82.1-99.4%

Compound: insulin
Physiological availability (PA) [4]: 91.3-97.7%

Compound: low-molecular-weight heparin [LMWH]
Physiological availability (PA) [4]: 81.5-102.3%

Compound: recombinant human growth hormone [rhGH]
Bioavailability (BA) from the DMNs [5]: 87.5%
